Data reported in publication PMC3328401 (Journal of Medicinal Chemistry, 2012).

Test system: OVCAR-3 cells
Assay: Subcellular distribution of 125I-labeled reagents
Assay type: cell-based, human
Settings: for ^125I in cytoplasm, 24 hours / ^125I in nucleus, 24 hours: 1 h incubation then 24 h in fresh nonradioactive medium; for ^125I in cytoplasm, 1 hour / ^125I in nucleus, 1 hour: 1 h incubation, 55.5 kBq/mL
Procedure, shortened: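 OVCAR-3 cells were kept in RPMI-1640 with insulin, 2 mM L-glutamine and 20% FBS and expanded as intraperitoneal xenografts in athymic nude mice. Cells in six T150 flasks attached overnight, then were exposed 1 h to ¹²⁵I compound (55.5 kBq/mL). Three flasks were processed immediately and three after 24 h in fresh medium. Cells were trypsinized, counted, fractionated into nuclear/cytoplasmic compartments and gamma-counted.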

SMILES | ^125I in cytoplasm, 24 hours | ^125I in nucleus, 24 hours | ^125I in cytoplasm, 1 hour | ^125I in nucleus, 1 hour | retained radioactivity, more than 6b (OVCAR-3, 24 h) [%] | retained radioactivity, more than 7b (OVCAR-3, 24 h)
O=c1[nH]c(=O)n([C@H]2C[C@H](O)[C@@H](COP3(=O)OCc4ccccc4O3)O2)cc1[125I] (stereo partly shown) [6b, 5-[^125I]-Iodo-5′-O-cycloSaligenyl-2′-deoxyuridine Monophosphate] | 7.3 (1.0) cpm/10^3 cells (std dev) | 39.4 (5.8) cpm/10^3 cells (std dev) | 20.2 (3.2) cpm/10^3 cells (std dev) | 5.7 (1.6) cpm/10^3 cells (std dev) |  | 
Cc1cccc2c1OP(=O)(OC[C@H]1O[C@@H](n3cc([125I])c(=O)[nH]c3=O)C[C@@H]1O)OC2 (stereo partly shown) [7b, 5-[^125I]-Iodo-5′-O-cyclo(3-methylSaligenyl)-2′-deoxyuridine Monophosphate] | 1.6 (0.5) cpm/10^3 cells (std dev) | 25.9 (7.1) cpm/10^3 cells (std dev) | 11.7 (1.7) cpm/10^3 cells (std dev) | 4.5 (1.0) cpm/10^3 cells (std dev) |  | 
CC(C)(C)c1cc(C(C)(C)C)c2c(c1F)COP(=O)(OC[C@H]1O[C@@H](n3cc([125I])c(=O)[nH]c3=O)C[C@@H]1O)O2 (stereo partly shown) [8b, 5-[^125I]-Iodo-5′-O-[cyclo-3,5-di-(tert-butyl)-6-fluoroSaligenyl]-2′-deoxyuridine Monophosphate] | 3.2 (0.01) cpm/10^3 cells (std dev) | 92.2 (5.0) cpm/10^3 cells (std dev) | 88.3 (5.4) cpm/10^3 cells (std dev) | 7.9 (0.4) cpm/10^3 cells (std dev) | > 230 | ~ 360%
O=c1[nH]c(=O)n([C@H]2C[C@H](OP3(=O)OCc4ccccc4O3)[C@@H](COP3(=O)OCc4ccccc4O3)O2)cc1[125I] (stereo partly shown) [9b] | 37.3 (10.0) cpm/10^3 cells (std dev) | 18.1 (3.9) cpm/10^3 cells (std dev) | 97.6 (10.0) cpm/10^3 cells (std dev) | 6.4 (0.5) cpm/10^3 cells (std dev) |  | 
Cc1cccc2c1OP(=O)(OC[C@H]1O[C@@H](n3cc([125I])c(=O)[nH]c3=O)C[C@@H]1OP1(=O)OCc3cccc(C)c3O1)OC2 (stereo partly shown) [10b] | 13.4 (3.3) cpm/10^3 cells (std dev) | 24.5 (5.4) cpm/10^3 cells (std dev) | 97.1 (14.6) cpm/10^3 cells (std dev) | 6.0 (0.9) cpm/10^3 cells (std dev) |  | 
O=c1[nH]c(=O)n([C@H]2C[C@H](OP3(=O)OCc4ccccc4O3)[C@@H](CO)O2)cc1[125I] (stereo partly shown) [12b, 5-[^125I]-Iodo-3′-O-cycloSaligenyl-2′-deoxyuridine Monophosphate] | 2.7 (0.3) cpm/10^3 cells (std dev) | 30.2 (5.3) cpm/10^3 cells (std dev) | 7.2 (0.7) cpm/10^3 cells (std dev) | 2.1 (0.2) cpm/10^3 cells (std dev) |  | 
Cc1cccc2c1OP(=O)(O[C@H]1C[C@H](n3cc([125I])c(=O)[nH]c3=O)O[C@@H]1CO)OC2 (stereo partly shown) [13b, 5-[^125I]-Iodo-3′-O-cyclo(3-methylSaligenyl)-2′-deoxyuridine Monophosphate] | 1.4 (0.3) cpm/10^3 cells (std dev) | 15.7 (2.2) cpm/10^3 cells (std dev) | 6.2 (0.6) cpm/10^3 cells (std dev) | 2.0 (0.2) cpm/10^3 cells (std dev) |  | 
CC(C)(C)c1cc(C(C)(C)C)c2c(c1F)COP(=O)(O[C@H]1C[C@H](n3cc([125I])c(=O)[nH]c3=O)O[C@@H]1CO)O2 (stereo partly shown) [14b, 5-[^125I]-Iodo-3′-O-(cyclo-3,5-di-(tert-butyl)-6-fluoroSaligenyl)-2′-deoxyuridine Monophosphate] | 2.7 (0.4) cpm/10^3 cells (std dev) | 66.7 (8.4) cpm/10^3 cells (std dev) | 62.5 (4.3) cpm/10^3 cells (std dev) | 4.3 (0.3) cpm/10^3 cells (std dev) |  | 
